Experimental data taken from ChEMBL document CHEMBL1147094, “Novel in vivo model for the study of human immunodeficiency virus type 1 transcription inhibitors: evaluation of new 6-desfluoroquinolone derivatives” (Antimicrob Agents Chemother, 2007).
Values after ≈ are worked out from the molar mass of the structure shown. Active and inactive are the calls of the source. The rule behind the calls is not given here.

How the values were obtained:
[1] = tested on: Human immunodeficiency virus 1; experiment: Antiviral activity against HIV1 BaL chronically infected human M/M cells; format: functional, organism-based; conditions: Human immunodeficiency virus 1, BaL
[2] = tested on: Human immunodeficiency virus 1; experiment: Antiviral activity against human PMA-stimulated HIV1 expression in latently HIV1 infected U1 cells assessed as inhibition of viral p24 production; format: functional, organism-based
[3] = tested on: Human immunodeficiency virus 1; experiment: Antiviral activity against HIV1 BaL acutely infected human M/M cells; format: functional, organism-based; conditions: Human immunodeficiency virus 1, BaL
[4] = Cytotoxicity against latently HIV1 infected OM10.1 cells by MTT method; format: cell-based; conditions: human, OM10.1 cells latently infected with HIV-1
How it was run: (§1)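 OM-10.1 cells at 500,000 cells/ml were exposed to compound for 2 h, then stimulated with 1 ng/ml hTNF-α or 0.02 µM PMA for 2 days at 37°C. Viability was read by MTT staining. The selectivity index is CC50 from MTT divided by EC50 from p24 ELISA run in the same cultures.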

[5] = tested on: Human immunodeficiency virus 1; experiment: Antiviral activity against human TNF-alpha stimulated HIV1 expression in latently HIV1 infected OM10.1 cells assessed as inhibition of viral mRNA production; format: functional, organism-based
[6] = tested on: Human immunodeficiency virus 1; experiment: Antiviral activity against human PMA-stimulated HIV1 expression in latently HIV1 infected OM10.1 cells assessed as inhibition of viral p24 production; format: functional, organism-based
[7] = tested on: Human immunodeficiency virus 1; experiment: Inhibition of viral reactivation in SCID mouse inoculated with HIV1 infected OM10.1 cells at 50 mg/kg, ip for 3 days prior to hTNF alpha administration assessed as viral loads after 18 hrs; format: functional, organism-based; parameters: dose 50 mg/kg
[8] = tested on: Human immunodeficiency virus 1; experiment: Antiviral activity against PMA stimulated HIV1 expression in latently HIV1 infected OM10.1 cells assessed as inhibition of viral mRNA production; format: functional, organism-based
[9] = tested on: Human immunodeficiency virus 1; experiment: Antiviral activity against human PMA stimulated HIV1 expression in latently HIV1 infected U1 cells assessed as decrease in mRNA production; format: functional, organism-based
[10] = Selectivity index, CC50 for OM10.1 cells to EC50 for HIV1 infected OM10.1 cells; format: functional; how it was run: as §1
[11] = tested on: Human immunodeficiency virus 1; experiment: Antiviral activity against latently HIV1 infected OM10.1 cells assessed as inhibition of viral p24 antigen production; format: functional, organism-based
[12] = tested on: Human immunodeficiency virus 1; experiment: Antiviral activity against human TNF alpha-stimulated HIV1 expression in latently HIV1 infected U1 cells assessed as inhibition of viral p24 production; format: functional, organism-based
[13] = tested on: Human immunodeficiency virus 1; experiment: Antiviral activity against human TNF-alpha stimulated HIV1 expression in latently HIV1 infected U1 cells assessed as decrease in mRNA production; format: functional, organism-based
[14] = tested on: Human immunodeficiency virus 1; experiment: Antiviral activity against human TNF alpha-stimulated HIV1 expression in latently HIV1 infected OM10.1 cells assessed as inhibition of viral p24 production; format: functional, organism-based
[15] = tested on: Human immunodeficiency virus 1; experiment: Antiviral activity against latently HIV1 infected U1 cells assessed as inhibition of viral p24 antigen production; format: functional, organism-based

Row | Compound | EC50 [1] [µg/mL] | EC90 [1] [µg/mL] | Activity [2] | EC50 [3] [µg/mL] | EC90 [3] [µg/mL] | CC50 [4] [µg/mL] | IC50 [5] [µg/mL] | EC50 [6] [µg/mL] | Activity [7] | IC50 [8] [µg/mL] | Activity [9] | Ratio CC50/EC50 [10] | Activity [11] | Activity [12] | Activity [13] | EC50 [14] [µg/mL] | Activity [15]
1 | Cn1cc(C(=O)O)c(=O)c2ccc(N3CCN(c4nc5ccccc5s4)CC3)cc21 | 0.011 (≈ 0.0262 µM) | 0.16 (≈ 0.381 µM) | Dose-dependent effect | 0.025 (≈ 0.0595 µM) | 0.2 (≈ 0.476 µM) | 5 (≈ 11.9 µM) | 0.06 (≈ 0.143 µM) | 0.04 (≈ 0.0951 µM) | Active | 0.04 (≈ 0.0951 µM) | Dose-dependent effect | 125 | Dose-dependent effect | Dose-dependent effect | Dose-dependent effect | 0.045 (≈ 0.107 µM) | Dose-dependent effect
2 | Cn1cc(C(=O)O)c(=O)c2ccc(N3CCN(c4cccc(C(F)(F)F)c4)CC3)cc21 | 0.05 (≈ 0.116 µM) | 1 (≈ 2.32 µM) | Dose-dependent effect | 0.05 (≈ 0.116 µM) | 1 (≈ 2.32 µM) | 5 (≈ 11.6 µM) | 0.067 (≈ 0.155 µM) | 0.039 (≈ 0.0904 µM) | Active | 0.032 (≈ 0.0742 µM) | Dose-dependent effect | 125 | Dose-dependent effect | Dose-dependent effect | Dose-dependent effect | 0.054 (≈ 0.125 µM) | Dose-dependent effect
